From the M2OR odorant receptor database

target: T1, OR2A7 (Homo sapiens) (UniProt Q96R45); conditions: stereoisomer not certain
T1 sequence (whole entry): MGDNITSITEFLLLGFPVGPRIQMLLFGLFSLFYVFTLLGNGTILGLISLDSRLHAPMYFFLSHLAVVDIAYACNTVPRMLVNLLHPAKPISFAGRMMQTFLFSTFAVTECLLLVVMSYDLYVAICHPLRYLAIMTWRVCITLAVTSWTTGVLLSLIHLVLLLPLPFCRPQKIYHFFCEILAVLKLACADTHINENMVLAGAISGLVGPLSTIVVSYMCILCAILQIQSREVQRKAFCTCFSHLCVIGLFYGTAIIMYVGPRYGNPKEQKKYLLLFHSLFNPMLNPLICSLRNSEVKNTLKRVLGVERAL
Procedure, shortened: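 Assay methods differ from source to source, frequently being transient luciferase assays in mammalian cell lines. For each receptor–molecule pair, the label responsive (active) applies when the original authors judged the measured signal statistically different from baseline, and non-responsive (inactive) applies otherwise.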

Row | SMILES | odorant receptor agonist call
1 | C=C(C)C1CC=C(C)CC1 (centres undefined) | inactive
2 | CCCCCCCCCCCCCC(=O)O | inactive
3 | CC(C)=CCCC(C)=CCO | inactive
4 | CCCCCCCC(=O)[O-].[H+] | active
5 | CCCCCCCCCCCC(=O)O | active
6 | CCCCCCCCCCCCCC(=O)OCC | inactive
7 | CCCCCCCCCCCCCCC(=O)O | inactive
8 | CC(=O)O | inactive
9 | Cc1ccc(C(C)C)cc1 | inactive
10 | CC1=CCC2CC1C2(C)C (centres undefined) | active
11 | CCCCCCCCCC(=O)OC | inactive
12 | CCCCCCCCCCCCCC(=O)OC | inactive
13 | Cc1cnc(C)cn1 | inactive
14 | CC(C)=CCCC(C)=CCCC(C)=CCO | inactive
15 | CCCCCCCCCCCCCCCC(=O)OCC | inactive
16 | CC(C)(C)c1ccccc1 | active
17 | COc1ccc2[nH]cc(CCNC(C)=O)c2c1 | inactive
18 | C=C1CCC2CC1C2(C)C (centres undefined) | active
19 | CCCCCCCCCCCC(=O)OCC | inactive
20 | CCCO | inactive
21 | CCCCCCCCCCCCCCCCCC(=O)OC | inactive
22 | CCCCCCCCCC(=O)OCC | inactive
23 | CCCCCCCCCCCCCCCC(=O)OC | inactive
24 | CC(C=O)Cc1ccc(C(C)(C)C)cc1 (centres undefined) | active
25 | O=c1ccc2ccccc2o1 | inactive
26 | CCC(=O)O | inactive
27 | CCCCCCC(=O)[O-].[H+] | inactive
28 | CCCCCCCCCCCCCCCCCC(=O)[O-].[H+] | active
29 | CCCCCCCCO | inactive
